Measurements from ChEMBL document CHEMBL4024746, “Nonpyrogenic Molecular Adjuvants Based on norAbu-Muramyldipeptide and norAbu-Glucosaminyl Muramyldipeptide: Synthesis, Molecular Mechanisms of Action, and Biological Activities in Vitro and in Vivo” (J Med Chem, 2017).
Activity calls are given as the source filed them. No cut-off for these calls is given here.

What was measured:
[1] = target: T1, Nucleotide-binding oligomerization domain-containing protein 1 (Homo sapiens) (UniProt Q9Y239); assay: Agonist activity at human NOD1 receptor expressed in HEK-Blue reporter cells at 10 uM after 48 hrs by SEAP reporter gene assay; assay type: cell-based
T1 sequence (whole entry): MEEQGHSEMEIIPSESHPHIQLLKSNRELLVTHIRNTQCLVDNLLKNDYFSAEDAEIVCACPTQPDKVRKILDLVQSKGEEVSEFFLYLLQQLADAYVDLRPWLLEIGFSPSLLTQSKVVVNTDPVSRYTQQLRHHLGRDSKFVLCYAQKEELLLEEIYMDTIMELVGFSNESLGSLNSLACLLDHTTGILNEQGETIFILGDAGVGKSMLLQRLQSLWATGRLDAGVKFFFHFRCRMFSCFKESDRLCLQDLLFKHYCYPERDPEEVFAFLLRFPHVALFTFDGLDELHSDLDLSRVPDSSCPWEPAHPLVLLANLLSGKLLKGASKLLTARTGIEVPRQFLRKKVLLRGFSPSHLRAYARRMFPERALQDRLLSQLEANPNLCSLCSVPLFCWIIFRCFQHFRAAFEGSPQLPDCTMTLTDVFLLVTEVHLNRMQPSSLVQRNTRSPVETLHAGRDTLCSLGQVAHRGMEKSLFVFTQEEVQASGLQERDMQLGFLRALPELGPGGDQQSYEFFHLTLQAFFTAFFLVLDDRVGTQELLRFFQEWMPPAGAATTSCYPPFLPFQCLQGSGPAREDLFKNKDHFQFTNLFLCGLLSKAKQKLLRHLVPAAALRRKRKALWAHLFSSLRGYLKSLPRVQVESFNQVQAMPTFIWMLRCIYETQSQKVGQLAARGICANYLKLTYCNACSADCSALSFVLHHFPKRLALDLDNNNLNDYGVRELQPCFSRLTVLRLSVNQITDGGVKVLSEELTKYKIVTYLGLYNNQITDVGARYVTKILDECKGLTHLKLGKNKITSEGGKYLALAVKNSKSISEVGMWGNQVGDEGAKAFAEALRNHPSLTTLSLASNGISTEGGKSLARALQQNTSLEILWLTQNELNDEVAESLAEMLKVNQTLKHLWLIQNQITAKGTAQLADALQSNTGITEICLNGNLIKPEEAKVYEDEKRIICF
Outline: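 HEK293 cells cotransfected with human NOD1 and an NF-κB/AP-1-inducible SEAP reporter, exposed to compounds at 10 μM for 48 h. SEAP is read at 650 nm with QUANTI-Blue. Diaminopimelic acid derivatives serve as NOD1 positive controls. Dunnett's test is used versus untreated cells.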

Oryctolagus cuniculus [2] = assay: Pyrogenic activity in Chinchilla rabbit assessed as change in maximum body temperature at 100 nmol/kg, iv using micellar foemulation measured at 30 mins time intervals; assay type: toxicity, organism-based; settings: in vivo, 0.5 h
Outline: (§1)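 Standard rabbit pyrogenicity test, three animals per group, iv or modified sc application of free (micellar) or liposomal formulations. Maximum temperature rise (+ΔTmax) summed per group; sum below 1.1 °C classed as nonpyrogenic. Temperature followed a further 24 h for delayed pyrogenicity.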

Oryctolagus cuniculus [3] = assay: Pyrogenic activity in New Zealand albino rabbit assessed as change in maximum body temperature at 25 ug/kg, sc using liposomal formulation measured at 30 mins time intervals for 9 to 24 hrs (reference value: 0.2 degC); assay type: organism-based; settings: in vivo, 0.025 mg/kg
Mus musculus [4] = assay: Adjuvant activity in OspA immunized BALB/c mouse assessed as induction of total IgG1 antibody production administered id loaded in rOspA proteoliposomes measured 14 days after boost immunization by ELISA; assay type: functional
Outline: (§2)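 Female BALB/c mice, 6−8 weeks, five per group, immunized id with His-tagged rOspA (endotoxin below 2.5 EU/mg) on metallochelation liposomes (EPC/POPG/DOGS-NTA-Ni/adjuvant 71:19:5:5), 20 μg rOspA per dose; boost 14 days after prime. Pooled sera taken 14 days post-boost, run in duplicate by ELISA on 100 ng/well tag-free rOspA, diluted 1:1000–1:32000; reported as mean OD490 ± SD at 1:8000.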

[5] = target: Nucleotide-binding oligomerization domain-containing protein 2 (Homo sapiens) (UniProt Q9HC29); assay: Agonist activity at human NOD2 receptor expressed in mouse Raw-Blue reporter cells at 10 uM after 24 hrs in presence of GSK717 by SEAP reporter gene assay
Nucleotide-binding oligomerization domain-containing protein 2 (Homo sapiens), sequence (Q9HC29 whole entry, the tested form may be a part): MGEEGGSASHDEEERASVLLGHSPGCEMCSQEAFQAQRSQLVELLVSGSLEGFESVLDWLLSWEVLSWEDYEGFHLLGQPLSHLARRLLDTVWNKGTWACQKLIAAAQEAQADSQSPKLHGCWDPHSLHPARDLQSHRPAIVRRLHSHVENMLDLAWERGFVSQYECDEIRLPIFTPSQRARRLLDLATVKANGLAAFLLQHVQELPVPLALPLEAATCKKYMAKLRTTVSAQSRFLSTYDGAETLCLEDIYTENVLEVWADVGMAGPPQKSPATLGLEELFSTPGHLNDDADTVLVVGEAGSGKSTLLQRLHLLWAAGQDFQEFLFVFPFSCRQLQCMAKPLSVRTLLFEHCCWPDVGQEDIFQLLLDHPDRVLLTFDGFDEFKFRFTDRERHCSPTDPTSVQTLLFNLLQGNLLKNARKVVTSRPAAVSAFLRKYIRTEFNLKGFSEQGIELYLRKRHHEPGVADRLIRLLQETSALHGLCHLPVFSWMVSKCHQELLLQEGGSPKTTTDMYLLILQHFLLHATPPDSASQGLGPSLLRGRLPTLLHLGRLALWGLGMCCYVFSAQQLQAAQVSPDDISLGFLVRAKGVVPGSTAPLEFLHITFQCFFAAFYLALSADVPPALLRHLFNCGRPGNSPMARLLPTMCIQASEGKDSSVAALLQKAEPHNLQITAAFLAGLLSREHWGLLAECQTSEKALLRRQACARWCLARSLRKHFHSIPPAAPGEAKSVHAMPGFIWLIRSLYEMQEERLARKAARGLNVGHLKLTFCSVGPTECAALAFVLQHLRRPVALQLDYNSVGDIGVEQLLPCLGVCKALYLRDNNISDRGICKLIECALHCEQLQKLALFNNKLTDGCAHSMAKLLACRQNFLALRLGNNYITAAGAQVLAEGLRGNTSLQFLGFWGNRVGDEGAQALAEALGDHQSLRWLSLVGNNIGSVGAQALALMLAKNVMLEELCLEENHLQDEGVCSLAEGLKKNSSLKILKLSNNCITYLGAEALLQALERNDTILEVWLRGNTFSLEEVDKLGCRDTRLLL

Mus musculus [6] = assay: Immuno-stimulatory activity in ICR mouse assessed as induction of GM-progenitor cell proliferation in serum at […], sc using liposomal formulation measured after 6 hrs; assay type: functional, organism-based
Outline: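 Female ICR mice, 3 months old, four per group, given liposomal preparations sc at 100 nmol per dose in 200 μL. Serum collected 6 h later and added to cultured granulocyte–monocyte progenitors. GM-CFU colonies counted, with serum-free cells as baseline. Dunnett's test is used versus the infusion-solution control.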

Mus musculus [7] = assay: Toxicity in BALB/c mouse assessed as local reactions at site of drug application administered id loaded in rOspA proteoliposomes; settings: in vivo, other
Outline: (§3)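 Female BALB/c mice immunized id with rOspA metallochelation proteoliposomes carrying the adjuvant, prime and boost 14 days apart; injection sites inspected for irritation or local reactions.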

[8] = target: NACHT, LRR and PYD domains-containing protein 3 (Homo sapiens, UniProt Q96P20); assay: Agonist activity at NLRP3 in human […] cells assessed as induction of LPS-induced IL-1beta secretion by HEK-Blue reporter cell based assay
NACHT, LRR and PYD domains-containing protein 3, sequence (Q96P20 whole entry, the tested form may be a part): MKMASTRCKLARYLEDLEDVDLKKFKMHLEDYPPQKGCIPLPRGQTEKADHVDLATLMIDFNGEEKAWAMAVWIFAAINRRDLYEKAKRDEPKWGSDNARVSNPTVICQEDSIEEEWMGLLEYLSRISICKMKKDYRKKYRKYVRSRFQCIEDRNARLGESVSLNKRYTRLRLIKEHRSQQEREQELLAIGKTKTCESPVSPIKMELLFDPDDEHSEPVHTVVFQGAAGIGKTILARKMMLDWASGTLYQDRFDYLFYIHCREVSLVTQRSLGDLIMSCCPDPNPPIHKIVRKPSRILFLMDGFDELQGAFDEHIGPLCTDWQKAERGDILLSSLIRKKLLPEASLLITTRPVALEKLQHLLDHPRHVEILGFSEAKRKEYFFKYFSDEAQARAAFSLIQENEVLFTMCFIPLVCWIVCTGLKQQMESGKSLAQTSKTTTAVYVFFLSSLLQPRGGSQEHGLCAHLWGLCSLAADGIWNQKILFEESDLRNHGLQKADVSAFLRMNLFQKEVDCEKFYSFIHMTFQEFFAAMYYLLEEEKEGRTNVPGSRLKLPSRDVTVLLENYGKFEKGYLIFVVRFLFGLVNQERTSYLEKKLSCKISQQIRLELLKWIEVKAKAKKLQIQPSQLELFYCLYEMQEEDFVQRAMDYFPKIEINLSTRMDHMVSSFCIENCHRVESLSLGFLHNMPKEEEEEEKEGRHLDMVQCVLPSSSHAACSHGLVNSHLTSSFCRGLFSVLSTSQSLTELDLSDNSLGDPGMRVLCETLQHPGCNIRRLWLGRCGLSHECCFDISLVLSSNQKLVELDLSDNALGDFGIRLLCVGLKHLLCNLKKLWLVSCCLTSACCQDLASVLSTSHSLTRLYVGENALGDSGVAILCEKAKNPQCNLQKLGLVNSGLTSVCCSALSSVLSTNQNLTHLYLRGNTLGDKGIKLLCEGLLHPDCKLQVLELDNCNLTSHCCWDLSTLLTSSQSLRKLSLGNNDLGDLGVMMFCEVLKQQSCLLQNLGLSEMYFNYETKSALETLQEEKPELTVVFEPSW
Outline: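 THP1-Null cells stimulated with compounds; mature IL-1β released is detected with HEK-Blue IL-1β cells through SEAP reporter activity in the supernatant, read colorimetrically with QUANTI-Blue. ATP serves as positive standard. Untreated HEK-Blue IL-1β cells serve as negative control; comparison by ANOVA with Dunnett's test.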

Mus musculus [9] = assay: Toxicity in BALB/c mouse assessed as irritation at site of drug application administered id loaded in rOspA proteoliposomes; settings: in vivo, other; outline: as §3
Mus musculus [10] = assay: Adjuvant activity in OspA immunized BALB/c mouse assessed as induction of total Ig antibody production administered id loaded in rOspA proteoliposomes measured 14 days after boost immunization by ELISA; assay type: functional; outline: as §2
[11] = target: Nucleotide-binding oligomerization domain-containing protein 2 (Homo sapiens) (UniProt Q9HC29); assay: Agonist activity at human NOD2 receptor expressed in mouse Raw-Blue reporter cells at 10 uM after 48 hrs by SEAP reporter gene assay; assay type: cell-based
Outline: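 RAW 264.7-derived RAW-Blue cells carrying an NF-κB/AP-1-inducible SEAP reporter, exposed to compounds at 10 μM for 48 h. Colorimetric SEAP read-out at 650 nm. MDP serves as positive control. ANOVA with Dunnett's test versus untreated cells and versus MDP.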

[12] = target: Nucleotide-binding oligomerization domain-containing protein 2 (Homo sapiens) (UniProt Q9HC29); assay: Agonist activity at human NOD2 receptor expressed in mouse Raw-Blue reporter cells at 10 uM after 48 hrs in presence of gefitinib by SEAP reporter gene assay; assay type: cell-based
Oryctolagus cuniculus [13] = assay: Toxicity in New Zealand albino rabbit assessed as weight loss at 100 nmol/kg, sc using liposomal formulation measured up to 2 months post dose; assay type: organism-based; settings: in vivo
Oryctolagus cuniculus [14] = assay: Toxicity in Chinchilla rabbit assessed as necrosis at site of application at 100 nmol/kg, iv using micellar formulation measured up to 2 months post dose; assay type: organism-based; settings: in vivo
Oryctolagus cuniculus [15] = assay: Toxicity in New Zealand albino rabbit assessed as skin irritation at 100 nmol/kg, sc using liposomal formulation measured up to 2 months post dose; assay type: organism-based; settings: in vivo
Oryctolagus cuniculus [16] = assay: Toxicity in New Zealand albino rabbit assessed as behavioral changes at 100 nmol/kg, sc using liposomal formulation measured up to 2 months post dose; assay type: organism-based; settings: in vivo
Mus musculus [17] = assay: Adjuvant activity in OspA immunized BALB/c mouse assessed as induction of total IgG2a antibody production administered id loaded in rOspA proteoliposomes measured 14 days after boost immunization by ELISA; assay type: functional; outline: as §2
Oryctolagus cuniculus [18] = assay: Toxicity in Chinchilla rabbit assessed as skin irritation at 100 nmol/kg, iv using micellar formulation measured up to 2 months post dose; assay type: organism-based; settings: in vivo
Oryctolagus cuniculus [19] = assay: Toxicity in New Zealand albino rabbit assessed as necrosis at site of application at 100 nmol/kg, sc using liposomal formulation measured up to 2 months post dose; assay type: organism-based; settings: in vivo
Oryctolagus cuniculus [20] = assay: Toxicity in Chinchilla rabbit assessed as weight loss at 100 nmol/kg, iv using micellar formulation measured up to 2 months post dose; assay type: organism-based; settings: in vivo
Oryctolagus cuniculus [21] = assay: Pyrogenic activity in New Zealand albino rabbit assessed as change in maximum body temperature at 100 nmol/kg, sc using liposomal formulation measured at 30 mins time intervals for 9 to 24 hrs (reference value: 0.2 degC); assay type: toxicity, organism-based; settings: in vivo; outline: as §1
Oryctolagus cuniculus [22] = assay: Toxicity in Chinchilla rabbit assessed as behavioral changes at 100 nmol/kg, iv using micellar formulation measured up to 2 months post dose; assay type: organism-based; settings: in vivo
[23] = Solubility of the compound in PBS; assay type: physicochemical; settings: buffer
[24] = Solubility of the compound in DMSO; assay type: physicochemical
[25] = Solubility of the compound in ethanol; assay type: physicochemical

Question: With `CC(=O)N[C@H]1C(O)O[C@H](CO)[C@@H](O)[C@@H]1O[C@H](C)C(=O)N[C@@H](C)C(=O)N[C@H](CCC(=O)O)C(N)=O` (some centres not stated) [MURAMYL DIPEPTIDE] as the molecule, how does the Activity [1] read?
Answer: inactive

Question: And the deltaT (Oryctolagus cuniculus [2])?
Answer: 2.9 °C

Question: And the deltaT (Oryctolagus cuniculus [3])?
Answer: 2.7 °C

Question: What about the Activity (Mus musculus [4]) of the same molecule?
Answer: Active

Question: And the Activity [5]?
Answer: inactive

Question: What about the Activity (Mus musculus [6]) of the same molecule?
Answer: Active

Question: And the Activity (Mus musculus [7])?
Answer: Non-Toxic

Question: And the Activity [8]?
Answer: Active

Question: And the Activity (Mus musculus [9])?
Answer: Non-Toxic

Question: And the Activity (Mus musculus [10])?
Answer: Active

Question: What about the Activity [11] of the same molecule?
Answer: Active

Question: What about the Activity [12] of the same molecule?
Answer: inactive

Question: Which results are given for `CCCCCCCCCCCCCCC(CCCCCCCCCCCCCC)C(=O)NCCCC[C@H](NC(=O)CC[C@@H](NC(=O)[C@H](CC)NC(=O)CO[C@H]1[C@H](O)[C@@H](CO)OC(O)[C@@H]1NC(C)=O)C(N)=O)C(=O)O` (some centres not stated)?
Answer: Activity (Oryctolagus cuniculus [13]): Non-Toxic; Activity [1]: inactive; Activity (Oryctolagus cuniculus [14]): Non-Toxic; Activity (Oryctolagus cuniculus [15]): Non-Toxic; deltaT (Oryctolagus cuniculus [2]): 0.7 °C; Activity (Oryctolagus cuniculus [16]): Non-Toxic; Activity (Mus musculus [4]): Active; Activity (Mus musculus [17]): Active; Activity [5]: inactive; Activity (Mus musculus [6]): Active; Activity (Mus musculus [7]): Non-Toxic; Activity (Oryctolagus cuniculus [18]): Non-Toxic; Activity (Oryctolagus cuniculus [19]): Non-Toxic; Activity (Oryctolagus cuniculus [20]): Non-Toxic; deltaT (Oryctolagus cuniculus [21]): 0.6 °C; Activity (Oryctolagus cuniculus [22]): Non-Toxic; Activity [8]: Active; Activity (Mus musculus [9]): Non-Toxic; Activity (Mus musculus [10]): Active; Activity [11]: Active; Activity [12]: inactive

Question: For `CCCCCCCCCCCCCCC(CCCCCCCCCCCCCC)C(=O)N[C@H]1[C@H](O[C@H]2[C@H](OCC(=O)N[C@@H](CC)C(=O)N[C@H](CCC(=O)O)C(N)=O)[C@@H](NC(C)=O)C(O)O[C@@H]2CO)O[C@H](CO)[C@@H](O)[C@@H]1O` (some centres not stated), which Activity (Oryctolagus cuniculus [13]) is on record?
Answer: Non-Toxic

Question: And the Activity [1]?
Answer: inactive

Question: And the Activity (Oryctolagus cuniculus [14])?
Answer: Non-Toxic

Question: And the Activity (Oryctolagus cuniculus [15])?
Answer: Non-Toxic

Question: And the deltaT (Oryctolagus cuniculus [2])?
Answer: 0.7 °C

Question: What about the Activity (Oryctolagus cuniculus [16]) of the same molecule?
Answer: Non-Toxic

Question: What about the Activity [5] of the same molecule?
Answer: inactive

Question: What about the Activity (Mus musculus [6]) of the same molecule?
Answer: inactive

Question: What about the solubility [23] of the same molecule?
Answer: Soluble

Question: And the Activity (Oryctolagus cuniculus [18])?
Answer: Non-Toxic

Question: What about the Activity (Oryctolagus cuniculus [19]) of the same molecule?
Answer: Non-Toxic

Question: What about the Activity (Oryctolagus cuniculus [20]) of the same molecule?
Answer: Non-Toxic

Question: What about the solubility [24] of the same molecule?
Answer: Soluble

Question: What about the deltaT (Oryctolagus cuniculus [21]) of the same molecule?
Answer: 0.5 °C

Question: And the Activity (Oryctolagus cuniculus [22])?
Answer: Non-Toxic

Question: What about the Activity [8] of the same molecule?
Answer: Active

Question: And the solubility [25]?
Answer: Insoluble

Question: What about the Activity [11] of the same molecule?
Answer: Active

Question: And the Activity [12]?
Answer: inactive
